# Screening results as filed in PubChem BioAssay.
# Scp-1 inhibitor: blocks human Scp-1 phosphatase activity | Q9GZU7 | Recombinant Scp1, phosphopeptide, malachite green phosphate absorbance | inhibition, % at 20 µM | actives 0.88% (n = 340,000) | AID 493091;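 active = inhibition above about 50% at 20 µM, limit read from the data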;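 also: plate controls were DMSO wells with enzyme for no effect and wells lacking enzyme for full effect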
# Target sequence (Q9GZU7 76-261 limits assumed): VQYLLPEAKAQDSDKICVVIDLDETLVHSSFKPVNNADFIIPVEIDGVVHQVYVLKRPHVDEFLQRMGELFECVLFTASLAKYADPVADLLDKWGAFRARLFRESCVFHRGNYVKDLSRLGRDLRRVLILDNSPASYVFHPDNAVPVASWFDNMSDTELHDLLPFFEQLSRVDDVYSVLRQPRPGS
#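 Assay system: SCP-1 catalytic fragment, aa 76-261 | Buffer or medium: Tris acetate buffer pH 5.5 with MgCl2 and Tween-20 | Compound: One concentration, 20 µM, with 1.0% DMSO | Also added: Phospho 17-mer peptide substrate | Signal: Absorbance at 630 nm | Incubation: 45 min enzyme reaction at room temperature | Measure: % inhibition of SCP-1 phosphate liberation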
# LMPTP inh: LMPTP (human) inhibition. P24666. recombinant LMPTP-A, OMFP fluorogenic substrate, fluorescence intensity. inhibition, % at 20 µM. actives 0.22% (n = 360,000). AID 651560;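 active = compounds that cut the enzyme signal by at least half of the control window in the single-dose screen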;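 also: plate controls were DMSO wells with enzyme plus substrate for no effect and substrate without enzyme for full effect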
# Target sequence (P24666 whole entry, looked up): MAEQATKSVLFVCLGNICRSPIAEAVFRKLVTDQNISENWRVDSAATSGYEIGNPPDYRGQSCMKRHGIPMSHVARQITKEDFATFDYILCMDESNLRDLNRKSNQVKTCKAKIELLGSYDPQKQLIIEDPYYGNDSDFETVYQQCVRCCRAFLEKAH
#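 Assay system: LMPTP-A phosphatase enzyme | Input: 0.625 nM enzyme | Also added: Fluorogenic phosphatase substrate OMFP at 400 µM final | Compound dosing: One test concentration per compound, 20 µM, with 3% DMSO overall | Schedule: 50 min enzyme reaction at room temperature, protected from light | Signal: Fluorescence intensity | Benchmarks: no-enzyme and uninhibited controls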
# STEP inh: blocks human striatal-enriched tyrosine phosphatase. P54829. recombinant STEP, OMFP fluorogenic substrate, fluorescence. inhibition, % at 20 µM. actives 0.25% (n = 360,000). AID 588621;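 active = inhibition at 20 µM, scaled per plate between control wells, above about 37%, limit read from the data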;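 also: 0% = DMSO with enzyme and substrate and 100% = substrate only without enzyme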
#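 Test system: STEP tyrosine phosphatase / Reagent: OMFP at 25 µM / Doses: 20 µM, 1% DMSO / Read-out: percent inhibition scaled to no-enzyme and uninhibited-enzyme controls, plate-pattern corrected / Detection: FITC-channel fluorescence of OMFP product / Medium: Bis-Tris buffer pH 6.0, 2.5 mM DTT, 0.005% Tween 20 / Schedule: 20 min at room temperature, dark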
# SUMO1-SIM PPI: alters human SUMO1 binding to SIM partners | AID 602429 | actives 0.33% (n = 360,000) | inhibition, % at 20 µM | P63165 | SUMO1 binding to a labelled peptide, TR-FRET, 1 h; in the data active = inhibition above about 37%
# Target sequence (P63165 whole entry, looked up): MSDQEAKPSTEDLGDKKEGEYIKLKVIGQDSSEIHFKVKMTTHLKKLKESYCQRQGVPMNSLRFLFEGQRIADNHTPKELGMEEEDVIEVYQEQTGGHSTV
# DNMT1 inh: blocks human DNA methyltransferase DNMT1; inhibition (reported as % activation of signal), % at 10 µM; P26358; DNMT1 molecular beacon, Hinp1I cleavage, fluorescence; AID 588458; actives 0.83% (n = 360,000); in the data active = inhibition above about 50%
# Scp1 confirm: Scp-1 (human) inhibition, single-dose confirmed; recombinant SCP-1 catalytic domain, phosphate release, malachite green absorbance; shares compounds with Scp-1 inhibitor; actives 61% (n = 2,500); inhibition, % at 20 µM; AID 540281;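 also: plate controls were DMSO with enzyme for no effect and buffer wells lacking enzyme for full effect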
# Scp-1 MG ctr: interferes with malachite green readout, flagging false Scp-1 hits | shares compounds with Scp-1 inhibitor | Colorimetric interference counterscreen, malachite green absorbance 630 nm | apparent inhibition (interference), % at 20 µM | 2,500 tested, under 10 active | AID 540313;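 also: compounds added after enzyme reaction finished so only phosphate colour detection is probed; plate controls were DMSO wells with completed Scp-1 reaction for no effect and substrate wells lacking enzyme for full effect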
# Scp-1 Tm shift: validation of human Scp-1 inhibitors by thermal shift binding; actives 25% (n = 1,500); AID 540329; Recombinant SCP1, Sypro Orange thermal shift Tm; shares compounds with Scp-1 inhibitor; thermal shift relative to vanadate control, % at 40 µM;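 active = substances whose mean melting-temperature shift, as a percentage of the reference inhibitor's shift, reaches about 5.3%, limit read from the data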;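 also: 0% = Tm of DMSO wells and 100% = Tm with sodium orthovanadate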
# Numbers without * were called inactive; / = no result given. Sampled rows, rich in hits. Any-hit rate of the full collection: about 1.7%.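 The calls were made as follows, unless noted: active = inhibition of at least 30% at 20 µM; inactive = the rest.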
SMILES,Scp-1 inhibitor,LMPTP inh,STEP inh,SUMO1-SIM PPI,DNMT1 inh,Scp1 confirm,Scp-1 MG ctr,others
O=C(N/N=C/c1ccco1)c1ccc(NC(=O)c2ccc(Cl)cc2)cc1,77*,63*,10,5,36,40*,-6,Scp-1 Tm shift=0
Cc1cc(C(=O)N/N=C/C=C/c2ccc(Br)cc2)n[nH]1,52*,34,29,0,12,65*,-4,Scp-1 Tm shift=-8
CC(O)/C=C/c1cccc[n+]1C (stereo unspecified),96*,-10,0,-1,-4,85*,-12,Scp-1 Tm shift=-6
C/C(=N/Nc1nc(C)c(C)s1)c1cccc([N+](=O)[O-])c1,1,1,4,-21,-10,/,/,
COc1ccc2c(c1)c(=O)oc1c(C)c(OC(C)C(=O)N[C@@H](Cc3c[nH]c4ccc(O)cc34)C(=O)O)ccc12 (stereo partly specified),58*,3,-1,27,12,43*,-23,Scp-1 Tm shift=9.6*
COc1ccccc1NC(=S)N(CCCN1CCOCC1)Cc1cn(C)c2ccccc12,-4,-4,8,-3,-13,/,/,
CCCS(=O)(=O)NC(=O)C1(C)CCN(C(=O)c2ccccc2OC)C1 (stereo unspecified),/,-2,-2,1,-1,/,/,
Cc1cccc(NC(=O)c2nc[nH]c2C(=O)NCCN(CCNC(=O)c2[nH]cnc2C(=O)Nc2cccc(C)c2)CCNC(=O)c2[nH]cnc2C(=O)Nc2cccc(C)c2)c1,2,1,-2,-6,-12,/,/,
Nc1[nH]n(-c2ccccc2)c(=O)c1N=Nc1ccccc1[N+](=O)[O-],-5,0,-1,-10,-3,/,/,
O=C(Cn1ncc2c1-c1ccccc1OC2)N1CCc2ccccc21,-5,1,-1,1,-2,/,/,
CCN(C(=O)COC(=O)Cn1c(=O)oc2ccccc21)c1c(N)n(Cc2ccccc2)c(=O)[nH]c1=O,-6,-1,-5,8,3,/,/,
S=C(c1ccccc1)N1CCN(C(=S)c2ccccc2)CC1,-7,-1,3,-1,-2,/,/,
O=C(Cc1ccc([N+](=O)[O-])cc1)NCC1CCCO1 (stereo unspecified),-7,0,-2,-10,-3,/,/,
C[N+]1(C)CCC(=C2c3ccccc3CC(=O)c3sccc32)CC1,97*,0,5,12,2,3,-3,
CC(C)n1c(SCC(=O)Nc2nncs2)nnc1-c1ccco1,94*,/,/,/,/,77*,0,Scp-1 Tm shift=-2
CC(C)NS(=O)(=O)c1ccc(NCCCn2ccnc2)c([N+](=O)[O-])c1,-3,-2,-2,-33,1,/,/,
CCOc1ccc(S(=O)(=O)NCc2ccccc2)cc1C(N)=O,-5,0,3,-5,3,/,/,
CC(=O)Nc1cccc(-c2csc(C(O)c3ccc(F)c(F)c3)n2)c1 (stereo unspecified),/,-1,-3,-5,1,/,/,
COc1ccc(CCn2c(C(C)C)nc3c(c(=O)c4ccccc4n3C)c2=O)cc1,59*,4,2,11,-2,11,6,
Oc1ccc(NCc2ccc(OCc3ccccc3)cc2)cc1,-10,13,4,9,-6,/,/,
Cc1nnc(-c2cccc(Br)c2)c2cn(-c3ccccc3Cl)nc12,6,1,1,-3,42,/,/,
CCc1ccc(-c2n[nH]nc2C2=CC(=O)C[C@H](c3ccc(F)cc3)C2)cc1,/,4,1,2,2,/,/,
O=C(N/N=C/c1cc([N+](=O)[O-])ccc1Cl)c1ccc2nc[nH]c2c1,55*,-1,2,19,3,28,-2,
CN(Cc1ccccc1)C(=O)COC(=O)/C=C/c1ccco1,65*,12,8,-12,32,62*,-9,Scp-1 Tm shift=-13
CN(C(=O)COC(=O)c1ccc(Cl)c(S(=O)(=O)NCc2ccccc2)c1)C1CCS(=O)(=O)C1 (stereo unspecified),0,-2,0,-2,4,/,/,
COc1ccc(-c2c(-c3ccccc3OC)sc3ccccc23)cc1C=O,50*,1,-2,6,-2,19,-8,
O=S(=O)(Nc1cccc(S(=O)(=O)N2CCCCC2)c1)c1ccc(Cl)s1,-13,3,-2,1,4,/,/,
